Consider 13 molecules from ChEMBL document CHEMBL4257574, “Structure-guided design and synthesis of isoflavone analogs of GW4064 with potent lipid accumulation inhibitory activities” (Bioorg Med Chem Lett, 2018).

Data set [1] has as its system 3T3-L1. The data set can be described thus: Cytotoxicity against mouse 3T3L1 cells assessed as reduction in cell viability at 40 uM after 48 hrs by MTT assay. The data set is classed as cell-based. The settings on record: 3t3-l1, 48 h. The gist of the method:
(§1)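 3T3-L1 preadipocytes incubated 48 h with 5, 10, 20 or 40 μM compound; viability read by MTT assay against 0.1% DMSO-treated control cells. Mean ± SD of three independent experiments.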

Data set [2] has as its system 3T3-L1. The data set can be described thus: Cytotoxicity against mouse 3T3L1 cells assessed as effect on cell viability at 10 uM after 48 hrs by MTT assay. The data set is classed as cell-based. The note with it: 3t3-l1, 48 h. The procedure, abridged: as §1
A general note: Formazan colour is commonly taken as a measure of viable cells.

Data set [3] has as its system 3T3-L1. The data set can be described thus: Reduction in lipid accumulation in mouse 3T3L1 cells at 10 uM by Oil Red O staining-based absorbance method relative to control. The data set is classed as functional. The procedure, abridged:
(§2)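 3T3-L1 preadipocytes differentiated to mature adipocytes, then treated with compound (screen at 10 μM; concentration series 10, 20, 40, 80 μM). Lipid stained with Oil Red O, dye extracted and absorbance read at 492 nm; microscopic images also taken. Compared with vehicle; mean ± SD of two independent experiments.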

In data set [4] the test system is 3T3-L1. The data set can be described thus: Increase in cell viability of mouse 3T3L1 cells at 5 uM after 48 hrs by MTT assay. The data set is classed as functional, cell-based. The procedure, abridged: as §1
For data set [5], the target named is T1, Bile acid receptor (Homo sapiens) (UniProt Q96RI1).
T1 sequence (whole entry): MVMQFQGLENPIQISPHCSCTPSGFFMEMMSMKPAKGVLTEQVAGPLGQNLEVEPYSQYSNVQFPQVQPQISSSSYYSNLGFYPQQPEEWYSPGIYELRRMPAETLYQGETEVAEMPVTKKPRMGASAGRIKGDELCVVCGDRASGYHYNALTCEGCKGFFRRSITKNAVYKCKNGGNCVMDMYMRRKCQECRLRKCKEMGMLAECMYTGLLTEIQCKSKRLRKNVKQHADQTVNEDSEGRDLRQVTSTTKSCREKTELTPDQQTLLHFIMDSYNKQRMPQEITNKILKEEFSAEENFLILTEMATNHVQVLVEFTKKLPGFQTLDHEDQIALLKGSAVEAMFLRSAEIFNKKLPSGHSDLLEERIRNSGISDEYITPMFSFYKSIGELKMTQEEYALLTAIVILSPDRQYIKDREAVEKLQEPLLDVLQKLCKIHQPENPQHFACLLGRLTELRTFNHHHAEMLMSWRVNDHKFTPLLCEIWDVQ
The data set can be described thus: Transactivation of FXR (unknown origin) at 10 uM by cell-based dual luciferase reporter gene assay. The procedure, abridged: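 Cell-based FXR transactivation measured with a dual-luciferase reporter system; cells exposed to 10 μM compound. Mean ± SEM, n = 3.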
(In general: In a reporter assay the amount or activity of a reporter protein is the signal.)

In data set [6] the test system is 3T3-L1. The data set can be described thus: Reduction in lipid accumulation in mouse 3T3L1 cells at 80 uM by Oil Red O staining-based absorbance method relative to control. The arrangement: scale not given: the % may be the effect or the level left. The data set is classed as functional. The procedure, abridged: as §2
Data set [7] deals with 3T3-L1. The data set can be described thus: Reduction in lipid accumulation in mouse 3T3L1 cells by Oil Red O staining-based absorbance method. The data set is classed as functional, cell-based. The procedure, abridged:
as §2

The test system of data set [8] is 3T3-L1. The data set can be described thus: Reduction in lipid accumulation in mouse 3T3L1 cells at 10 to 80 uM by Oil Red O staining-based microscopic analysis. The data set is classed as functional, cell-based. The gist of the method: as §2
Data set [9] has as its system HepG2. The data set can be described thus: Up-regulation of FXR mRNA expression in human HepG2 cells at 10 uM by RT-PCR analysis. The data set is classed as functional, cell-based. The gist of the method:
(§3)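 HepG2 cells exposed to test agent at 10 μM; mRNA of FXR and FXR-regulated genes SHP, BSEP and SREBP-1c quantified by real-time PCR relative to vehicle. Mean ± SEM, n = 3.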

For data set [10], the target named is T1, Bile acid receptor (Homo sapiens). The data set can be described thus: Agonist activity against FXR in human HepG2 cells assessed as up-regulation of SHP mRNA expression at 10 uM by RT-PCR analysis. The data set is classed as cell-based. The procedure, abridged: as §3
Data set [11] shares this target. The data set can be described thus: Agonist activity against FXR in human HepG2 cells assessed as up-regulation of BSEP mRNA expression at 10 uM by RT-PCR analysis. The data set is classed as cell-based. The gist of the method: as §3
Data set [12] shares this target. The data set can be described thus: Agonist activity against FXR in human HepG2 cells assessed as down regulation of SREBP-1c mRNA expression at 10 uM by RT-PCR analysis. The data set is classed as cell-based. The procedure, abridged:
as §3

The nature of data set [13]: Hepatotoxicity in human HepG2 cells assessed as reduction in cell viability at 80 uM. The data set is classed as toxicity, cell-based. The note with it: hepg2, 80 µM.
Data set [14] relates to HepG2. The data set can be described thus: Induction of cell proliferation in human HepG2 cells at <20 uM. The data set is classed as functional, cell-based.

Calls of active or inactive are those of the source. The calls are words filed in the database; no cut-off is given here.

On to `CC(C)c1onc(-c2c(Cl)cccc2Cl)c1COc1ccc2c(=O)c(-c3ccc(OCC(=O)O)cc3)coc2c1`, for which the Activity result in data set [1] and in [2] was “Non-Toxic” each time. Also, in data set [3], the outcome was Active.

As for `CC(C)c1onc(-c2c(Cl)cccc2Cl)c1COc1ccc2c(=O)c(-c3ccc(C(=O)O)cc3)coc2c1`, the Activity result in data set [1] and in [2] was “Non-Toxic” throughout. Further, the result in [3] was Active.

In the case of `CNC(=O)c1ccc(-c2coc3cc(OCc4c(-c5c(Cl)cccc5Cl)noc4C(C)C)ccc3c2=O)cc1`, the Activity entry in data set [1] and in data set [2] was “Non-Toxic” throughout. Moreover, the result in data set [3] was Active.

As to `CC(C)c1onc(-c2c(Cl)cccc2Cl)c1COc1ccc2c(=O)c(-c3ccc(C(=O)NC4CC4)cc3)coc2c1`, the Activity result in data set [1] and in data set [2] was “Non-Toxic” each time. Besides, the result in [4] and in data set [3] was Active.

In the case of `CC(C)c1onc(-c2c(Cl)cccc2Cl)c1COc1ccc2c(=O)c(-c3ccc(O)cc3)coc2c1`, the values for the Activity entry in [1] and in data set [2] were “Toxic” and “Non-Toxic”, respectively. In [3], the result was Active.

On to `CCNC(=O)c1ccc(-c2coc3cc(OCc4c(-c5c(Cl)cccc5Cl)noc4C(C)C)ccc3c2=O)cc1`, for which the Activity result in [1] and in data set [2] was “Non-Toxic” throughout. Moreover, the result in data set [3] was Active.

Consider `CC(C)c1onc(-c2c(Cl)cccc2Cl)c1COc1ccc(/C=C/c2cccc(C(=O)O)c2)c(Cl)c1`, for which the Activity entry in [2] is recorded as “Non-Toxic”. The result in [3] and in data set [5] was Active.

Consider `CC(C)c1onc(-c2c(Cl)cccc2Cl)c1COc1ccc2c(=O)c(-c3ccc(C(=O)N(C)C)cc3)coc2c1`, for which the Activity entry was “Non-Toxic” in [1]; “Non-Toxic” in [2]; above 50% in [6]; “Dose-dependent effect” in data set [7]; “Non-Toxic” in data set [13]. The result in data set [3], in data set [8], in data set [5], in [9], in [10] and in data set [11] was Active. In addition, the outcome in data set [12] and in data set [14] was Active.

In the case of `CC(C)c1onc(-c2c(Cl)cccc2Cl)c1COc1ccc2c(=O)c(-c3ccc([N+](=O)[O-])cc3)coc2c1`, the Activity result in data set [1] and in data set [2] was “Non-Toxic” throughout. For the same molecule, the result in [3] was Active.

With `CC(C)c1onc(-c2c(Cl)cccc2Cl)c1COc1ccc2c(=O)c(-c3ccc(F)cc3)coc2c1`, the Activity entry in data set [1] and in data set [2] was “Non-Toxic” in each case.

Regarding `COc1ccc(-c2coc3cc(OCc4c(-c5c(Cl)cccc5Cl)noc4C(C)C)ccc3c2=O)cc1`, the Activity result in [1] and in data set [2] was “Non-Toxic” each time. Moreover, in data set [3], the result was Active.

Turning to `CCOC(=O)COc1ccc(-c2coc3cc(OCc4c(-c5c(Cl)cccc5Cl)noc4C(C)C)ccc3c2=O)cc1`, the Activity entry in data set [1] and in [2] was “Non-Toxic” in each case. Also, in data set [3], the outcome was Active.

With `COC(=O)c1ccc(-c2coc3cc(OCc4c(-c5c(Cl)cccc5Cl)noc4C(C)C)ccc3c2=O)cc1`, the Activity entry in data set [1] and in [2] was “Non-Toxic” each time. Also, in data set [3], the result was Active.
